Data reported in ChEMBL document CHEMBL1955828, “Anti-mycobacterial activities of some cationic and anionic calix[4]arene derivatives” (Bioorg Med Chem, 2012).
Values after ≈ are worked out from the molar mass of the structure shown.

Columns and labels:
[1] = test system: Mycobacterium tuberculosis; assay: Antimycobacterial activity against isoniazid-resistant Mycobacterium tuberculosis MYC5165 after 6 days by MTT assay; format: functional, organism-based; conditions: MYC5165, 144 h
Procedure, shortened: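 Twofold serial compound dilutions in Middlebrook 7H9 broth were inoculated with bacterial suspension in 7H9 (H37Rv, or INH-resistant MYC5165) and incubated 6 days. MTT (1 mg/mL) was then added, followed by 1 more day of incubation, solubilisation buffer, and OD read at 570 nm. MIC was the lowest concentration inhibiting growth relative to untreated bacilli, and IC50 was also determined.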

[2] = test system: Mycobacterium tuberculosis; assay: Ratio of MIC for isoniazid to compound MIC isoniazid-resistant Mycobacterium tuberculosis MYC5165 after 6 days by MTT assay; format: functional
[3] = Selectivity ratio of CC50 for human MRC5 cells to MIC for isoniazid-resistant Mycobacterium tuberculosis MYC5165; format: functional

SMILES	IC50 [1]	MIC [1]	Ratio [2]	Ratio [3]
NCCc1cc2c(O)c(c1)Cc1cc(CCN)cc(c1O)Cc1cc(CCN)cc(c1O)Cc1cc(CCN)cc(c1O)C2	700 nM	3.2 µM (≈ 1.91 µg/mL)	–	–
Cc1ccc(-c2ccc(COc3c4cc(CCN)cc3Cc3cc(CCN)cc(c3O)Cc3cc(CCN)cc(c3OCc3ccc(-c5ccc(C)cn5)nc3)Cc3cc(CCN)cc(c3O)C4)cn2)nc1	500 nM	1.6 µM (≈ 1.54 µg/mL)	–	–
Cc1ccc(-c2ccc(COc3c4cc(CCNC(=N)N)cc3Cc3cc(CCNC(=N)N)cc(c3O)Cc3cc(CCNC(=N)N)cc(c3OCc3ccc(-c5ccc(C)cn5)nc3)Cc3cc(CCNC(=N)N)cc(c3O)C4)cn2)nc1.O=C(O)C(F)(F)F	100 nM	0.4 µM	15	85
Cc1csc(-c2nc(COc3c4cc(CCNC(=N)N)cc3Cc3cc(CCNC(=N)N)cc(c3O)Cc3cc(CCNC(=N)N)cc(c3OCc3csc(-c5nc(C)cs5)n3)Cc3cc(CCNC(=N)N)cc(c3O)C4)cs2)n1.O=C(O)C(F)(F)F	< 100 nM	0.1 µM	125	6
N=C(N)NCCc1cc2c(O)c(c1)Cc1cc(CCNC(=N)N)cc(c1O)Cc1cc(CCNC(=N)N)cc(c1O)Cc1cc(CCNC(=N)N)cc(c1O)C2.O=C(O)C(F)(F)F	100 nM	0.8 µM	15	256
O=C(O)c1cn(C2CC2)c2cc(N3CCNCC3)c(F)cc2c1=O [CIPROFLOXACIN]	–	2.5 µM (≈ 0.828 µg/mL)	–	–
NNC(=O)c1ccncc1 [ISONIAZID]	–	12.5 µM (≈ 1.71 µg/mL)	–	–
